The text below walks through data of PMC4567406 (Journal of medicinal chemistry, 2015).

Entries after “also recorded” stand apart in the source; their conditions may differ.

Test [1] relates to BT142 glioma cells with IDH1 R132H mutation. The test is described as follows: Proliferation of glioma stem-like cells. The settings on record: 14 days. The format is cell-based.
Test [2] has as its system BXD-3752 glioma cells without an IDH1 mutation. The test is described as follows: Proliferation of glioma stem-like cells. The format is cell-based. The settings on record: BXD-3752, no IDH1 mutation, 14 days.
For test [3], the system named is IDH1 mutated cancer cells. As to conditions: cited from earlier work.
Test [4] has as its target T1, IDH1(R132H) (Homo sapiens, UniProt O75874, R132H). The test is described as follows: IDH1. In kind it is biochemical. The settings on record: for Fold less active than compound 4: IDH1(R132H) Ki compared with compound 4. In short, it runs like this:
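E. coli-expressed, column-purified IDH1(R132H) (100 nM) in 50 mM HEPES pH 7.5 with 4 mM MgCl2, 100 µM NADPH and graded inhibitor. After 5 min preincubation, 1 mM α-KG was added to start the reaction. NADPH consumption was read at 340 nm every 30 s. IC50s came from dose-response fits. Ki was derived by Cheng-Prusoff (Km 0.965 mM), or by Morrison tight-binding fitting when IC50 <1 µM. Values are means of ≥3 independent runs.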

Test [5] relates to HT1080 cells (IDH1 R132C). The test is described as follows: D2HG production inhibition in HT1080 cells. In kind it is cell-based, human. The settings on record: treated 2 days (48h). The method, boiled down:
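HT1080 cells (10^5/well) grown in DMEM with 10% dialyzed FBS and exposed to increasing test-compound concentrations for 48h. Culture medium was collected, diluted with MeOH and centrifuged (20,000 rpm, 3 min). D2HG in the supernatant was quantified by HPLC-MS.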

In test [6] the target is T1, IDH1(R132H). The test is described as follows: Isothermal titration calorimetry. The format is binding.
The test system of test [7] is HT1080 cells (IDH1 R132C). The test is described as follows: Histone lysine methylation levels, Western blot. The format is cell-based, human. As to conditions: treated 4 days. The method, boiled down:
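After 4 days of test-compound exposure, histones were extracted from treated and control HT1080 cells. Extracts were analysed by Western blot using antibodies to total human histone H3 and to specific methylated lysine marks.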
For orientation: A western blot detects proteins with antibodies after separation by electrophoresis.

For test [8], the target named is T1, IDH1(R132H). The test is described as follows: Steady-state enzyme kinetic study. The format is biochemical.
The mark [9] stands for this setting: IDH1(R132H) 100 μM without NADPH, 298K.
Setting [10] is: IDH1(R132H) 100 μM without NADPH, 298K, pH 7.4.

T1 sequence (O75874 whole entry R132H): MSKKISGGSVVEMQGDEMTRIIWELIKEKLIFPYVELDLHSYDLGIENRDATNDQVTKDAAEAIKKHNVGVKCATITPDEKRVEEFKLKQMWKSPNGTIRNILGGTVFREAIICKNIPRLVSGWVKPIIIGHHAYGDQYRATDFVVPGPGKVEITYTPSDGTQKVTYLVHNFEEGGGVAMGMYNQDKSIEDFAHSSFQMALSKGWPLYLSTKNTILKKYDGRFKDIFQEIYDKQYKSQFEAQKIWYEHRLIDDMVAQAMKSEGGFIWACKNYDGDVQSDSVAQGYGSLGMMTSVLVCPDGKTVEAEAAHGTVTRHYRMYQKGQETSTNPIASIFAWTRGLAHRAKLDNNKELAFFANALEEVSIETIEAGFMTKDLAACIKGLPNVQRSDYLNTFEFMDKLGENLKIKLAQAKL

In the case of `Cc1ccccc1C(C(=O)NC1CCCCC1)N(C(=O)Cn1ccnc1C)c1cccc(F)c1` (stereo not shown) [Compound 1, reference compound], the “Effect on proliferation / neurosphere formation of glioma stem-like cells” value is reported as “inhibited neurosphere formation; also recorded: can inhibit growth” in test [1] and “did not affect neurosphere formation” in test [2]. Moreover, the “Effect on proliferation of IDH1 mutated cancer cells” value in test [3] is on record as “can also inhibit proliferation”. Consider `O=C1C(=Cc2ccc(O)c(O)c2)NC(=S)N1Cc1ccccc1` [Compound 4, 3-benzyl-5-(3,4-dihydroxybenzylidene)-2-thiohydantoin], for which the Ki (usually the dissociation constant of the complex between target and ligand, obtained from inhibition or displacement) on IDH1(R132H) [4] was determined as 4.7 µM. Take `COc1ccc(/C=C2/NC(=S)N(c3ccccc3)C2=O)cc1OC` [Compound 6]: the “Inhibitory activity against IDH1(R132H) in words” value (“Inhibitory activity” for short) at IDH1(R132H) [4] was “inactive”. On the same count and under the same terms, then `COc1ccc(CN2C(=O)/C(=C\c3ccc(OC)c(OC)c3)NC2=S)cc1` [Compound 7], with “inactive”. In the case of `O=C1/C(=C\c2ccc(O)c(O)c2)NC(=S)N1c1ccccc1` [Compound 8], on IDH1(R132H) [4], the “Fold less active than compound 4” value is on record as ~ 3 fold.

On to `O=C1/C(=C\c2ccc(O)c(O)c2)NC(=S)N1Cc1ccc(O)cc1` [Compound 9], for which the “Fold less active than compound 4” value at IDH1(R132H) [4] was ~ 3 fold. `O=C1/C(=C\c2cccnc2)NC(=S)N1Cc1ccccc1` [Compound 10]: the “Inhibitory activity” value at IDH1(R132H) [4] was “inactive”.

As for `COc1ccc(/C=C2/NC(=S)N(Cc3ccccc3)C2=O)cn1` [Compound 11], the “Inhibitory activity” value on IDH1(R132H) [4] was “inactive”. `CN1C(=O)/C(=C\c2ccc(=O)[nH]c2)NC1=S` [Compound 16]: the “Effect on proliferation / neurosphere formation of glioma stem-like cells” value in test [1] is reported as “inhibited neurosphere formation; also recorded: significantly inhibit proliferation”; in test [2], “did not affect neurosphere formation; also recorded: did not have activity”. Further, the “Effect on production of D2HG” value in test [5] is “significantly reduced the production of D2HG; also recorded: significantly reduced amount of D2HG”. `O=C1NC(=S)N/C1=C/c1ccc(=O)[nH]c1` [Compound 18]: the “Effect on proliferation / neurosphere formation of glioma stem-like cells” value in test [1] was “inhibited neurosphere formation; also recorded: significantly inhibit proliferation”. Moreover, at IDH1(R132H) [6] (setting [9]), the “calculated ΔS of binding” value was 95.0 J K^−1 mol^−1 and the ΔG of binding is -29.8 kJ/mol. At IDH1(R132H) [6] (setting [10]), the “Ka (affinity constant)” value came out at 168000 M⁻¹ and the ΔH of binding was -1.5 kJ/mol. On IDH1(R132H) [6] (IDH1(R132H) 133 μM in the presence of NADPH (300 μM)), the ΔH of binding was -2.5 kJ/mol. Besides, in test [2], the “Effect on proliferation / neurosphere formation of glioma stem-like cells” value was “did not affect neurosphere formation; also recorded: did not have activity”. Moreover, the “Effect on production of D2HG” value in test [5] was “significantly reduced the production of D2HG; also recorded: significantly reduced amount of D2HG”. In addition, the “Effect on histone lysine methylation levels (H3K4me3, H3K4me2, H3K27me2, H4K20me2)” value in test [7] was “significantly reduced methylation levels; also recorded: significantly reduce the methylation levels”. The “Mode of action against the cofactor NADPH” value on IDH1(R132H) [8] (variable NADPH, Michaelis-Menten plot) is reported as “noncompetitive”. In addition, the “Mode of action against the substrate α-KG” value on IDH1(R132H) [8] (variable α-KG, Lineweaver-Burk plot) is listed as “competitive”. Regarding `COc1ccc(/C=C2/NC(=S)N(CC(=O)O)C2=O)cn1` [Compound 19], the “Inhibitory activity” value at IDH1(R132H) [4] was “none of these compounds are active”. As to `O=C(O)CN1C(=O)/C(=C\c2ccc(=O)[nH]c2)NC1=S` [Compound 20], in test [5], the “Effect on production of D2HG” value is reported as “did not significantly reduce D2HG”. The “Effect on histone lysine methylation levels (H3K4me3, H3K4me2, H3K27me2, H4K20me2)” value in test [7] is on record as “did not significantly affect histone methylation levels; also recorded: did not significantly reduce”. Moreover, the “Inhibitory activity” value on IDH1(R132H) [4] is “none of these compounds are active”. Regarding `O=C1NC(=S)N/C1=C/c1ccnc(Br)c1` [Compound 32], the “Inhibitory activity” value at IDH1(R132H) [4] was “Loss of activity”. The same measure, in the same setting: the entry for `COc1ccc(/C=C2/NC(=O)NC2=O)cn1` [Compound 37] is “Complete loss of activity”; for `O=C1NC(=O)/C(=C\c2ccc(=O)[nH]c2)N1` [Compound 38] it is “Complete loss of activity”; for `NC1=N/C(=C/c2ccc(=O)[nH]c2)C(=O)N1` [Compound 39] it is “inactive”. Same read-out and setting: the entry for `CSC1=N/C(=C/c2ccc(=O)[nH]c2)C(=O)N1` [Compound 40] is “completely lose the inhibitory activity”. On to `CN1C(=O)/C(=C\c2ccc(=O)[nH]c2)N(C)C1=S` [Compound 41], for which the “Fold activity reduction compared to compound 16” value on IDH1(R132H) [4] (IDH1(R132H) Ki compared with compound 16) was found to be 22 fold.
